Source: ChEMBL document CHEMBL3120154, “2-[N-Alkyl(R-phenyl)-aminomethyl]-3-phenyl-7-trifluoromethylquinoxalines as anticancer agents inhibitors of folate enzymes” (Eur J Med Chem, 2014)

Tests used:
Type in all cases: functional
SF-268 = assay: Cytotoxicity against human SF268 cells at 10^-5 M after 48 hrs by SRB assay; details: SF-268, 48 h, read-out: GI
How it was run: (§1)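 Second-stage screen in the 60-cell-line human tumor panel at NCI, over a 5-log range (100, 10, 1, 0.1, 0.01 micromolar). Cells were exposed to drug for 48 h and growth was estimated with a sulforhodamine B protein stain. The value is percent growth inhibition at each concentration.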

HCT-15 [1] = assay: Cytotoxicity against human HCT15 cells at 10^-5 M after 48 hrs by SRB assay; details: HCT-15, 48 h, read-out: GI
How it was run: (§2)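 Run by NCI on its 60-line human tumor cell panel, after a three-cell-line prescreen. Cells were exposed to drug for 48 h over a 5-log range: 100, 10, 1, 0.1 and 0.01 micromolar. Growth was estimated by sulforhodamine B (SRB) protein staining. Percent growth inhibition (I%) was recorded at each concentration relative to untreated control cells.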

SNB-75 = assay: Cytotoxicity against human SNB75 cells at 10^-5 M after 48 hrs by SRB assay; details: SNB-75, 48 h, read-out: GI
LOX IMVI = assay: Cytotoxicity against human LOXIMVI cells at 10^-6 M after 48 hrs by SRB assay; details: read-out: GI
How it was run: (§3)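 Run in the NCI 60-cell-line screen after a three-line prescreen. Cells got a 48 h drug exposure; viability/growth was estimated with the sulforhodamine B protein assay. Growth inhibition (I%) was recorded at 100, 10, 1, 0.1 and 0.01 micromolar. Percent growth is relative to untreated control cells, and negative values indicate cell kill.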

SF-295 = assay: Cytotoxicity against human SF295 cells at 10^-5 M after 48 hrs by SRB assay; details: SF-295, 48 h, read-out: GI
SN12C [2] = assay: Cytotoxicity against human SN12C cells at 10^-6 M after 48 hrs by SRB assay; details: read-out: GI
PC-3 = assay: Cytotoxicity against human PC3 cells at 10^-6 M after 48 hrs by SRB assay; details: PC-3, 48 h, read-out: GI; how it was run: as §1
NCI-H522 = assay: Cytotoxicity against human NCI-H522 cells at 10^-5 M after 48 hrs by SRB assay; details: NCI-H522, 48 h, read-out: GI; how it was run: as §3
HCT-15 [3] = assay: Cytotoxicity against human HCT15 cells at 10^-6 M after 48 hrs by SRB assay; details: HCT-15, 48 h, read-out: GI; how it was run: as §2
MDA-MB-435 = assay: Cytotoxicity against human MDA-MB-435 cells at 10^-6 M after 48 hrs by SRB assay; details: MDA-MB-435, 48 h, read-out: GI; how it was run: as §3
HOP-62 = assay: Cytotoxicity against human HOP62 cells at 10^-8 M after 48 hrs by SRB assay; details: HOP-62, 48 h, read-out: GI
[4] = Cytotoxicity against human EKVX cells at 10^-6 M after 48 hrs by SRB assay; details: read-out: GI; how it was run: as §2
NCI-H226 = assay: Cytotoxicity against human NCI-H226 cells at 10^-6 M after 48 hrs by SRB assay; details: NCI-H226, 48 h, read-out: GI; how it was run: as §3
SNB-19 = assay: Cytotoxicity against human SNB19 cells at 10^-8 M after 48 hrs by SRB assay; details: SNB-19, 48 h, read-out: GI
RPMI-8226 = assay: Cytotoxicity against human RPMI8226 cells at 10^-6 M after 48 hrs by SRB assay; details: RPMI-8226, 48 h, read-out: GI; how it was run: as §1
A549 = assay: Cytotoxicity against human A549 cells at 10^-6 M after 48 hrs by SRB assay; details: A549, 48 h, read-out: GI; how it was run: as §2
SK-MEL-28 [5] = assay: Cytotoxicity against human SK-MEL-28 cells at 10^-5 M after 48 hrs by SRB assay; details: SK-MEL-28, 48 h, read-out: GI; how it was run: as §1
SF-539 = assay: Cytotoxicity against human SF539 cells at 10^-6 M after 48 hrs by SRB assay; details: SF-539, 48 h, read-out: GI; how it was run: as §1
NCI-H460 [6] = assay: Cytotoxicity against human NCI-H460 cells at 10^-6 M after 48 hrs by SRB assay; details: NCI-H460, 48 h, read-out: GI; how it was run: as §3
DU-145 = assay: Cytotoxicity against human DU145 cells at 10^-5 M after 48 hrs by SRB assay; details: DU-145, 48 h, read-out: GI; how it was run: as §2
[7] = Cytotoxicity against human Hs578T cells at 10^-5 M after 48 hrs by SRB assay; details: Hs-578T, read-out: GI; how it was run: as §2
786-0 = assay: Cytotoxicity against human 786-0 cells at 10^-6 M after 48 hrs by SRB assay; details: 786-0, 48 h, read-out: GI; how it was run: as §2
MDA-MB-231 [8] = assay: Cytotoxicity against human MDA-MB-231 cells at 10^-7 M after 48 hrs by SRB assay; details: MDA-MB-231, 48 h, read-out: GI
MDA-MB-231 [9] = assay: Cytotoxicity against human MDA-MB-231 cells at 10^-6 M after 48 hrs by SRB assay; details: MDA-MB-231, 48 h, read-out: GI; how it was run: as §3
SN12C [10] = assay: Cytotoxicity against human SN12C cells at 10^-5 M after 48 hrs by SRB assay; details: read-out: GI
NCI/ADR-RES = assay: Cytotoxicity against human NCI/ADR-RES cells at 10^-6 M after 48 hrs by SRB assay; details: read-out: GI; how it was run: as §3
SK-MEL-28 [11] = assay: Cytotoxicity against human SK-MEL-28 cells at 10^-6 M after 48 hrs by SRB assay; details: SK-MEL-28, 48 h, read-out: GI; how it was run: as §1
SK-OV-3 = assay: Cytotoxicity against human SKOV3 cells at 10^-5 M after 48 hrs by SRB assay; details: SK-OV-3, 48 h, read-out: GI; how it was run: as §1
NCI-H23 = assay: Cytotoxicity against human NCI-H23 cells at 10^-5 M after 48 hrs by SRB assay; details: NCI-H23, 48 h, read-out: GI; how it was run: as §3
CAKI-1 = assay: Cytotoxicity against human Caki1 cells at 10^-5 M after 48 hrs by SRB assay; details: CAKI-1, 48 h, read-out: GI; how it was run: as §2
CCRF-CEM = assay: Cytotoxicity against human CCRF-CEM cells at 10^-5 M after 48 hrs by SRB assay; details: read-out: GI; how it was run: as §2
NCI-H322M = assay: Cytotoxicity against human NCI-H322M cells at 10^-6 M after 48 hrs by SRB assay; details: read-out: GI; how it was run: as §3
UACC-62 = assay: Cytotoxicity against human UACC62 cells at 10^-5 M after 48 hrs by SRB assay; details: UACC-62, 48 h, read-out: GI
NCI-H460 [12] = assay: Cytotoxicity against human NCI-H460 cells at 10^-5 M after 48 hrs by SRB assay; details: NCI-H460, 48 h, read-out: GI; how it was run: as §3
HL-60(TB) = assay: Cytotoxicity against human HL-60(TB) cells at 10^-5 M after 48 hrs by SRB assay; details: HL-60, 48 h, read-out: GI
How it was run: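 NCI 60-human-tumour-cell-line screen run over a 5-log dose range (100, 10, 1, 0.1 and 0.01 µM). Cells were exposed to drug for 48 h. Growth was estimated by sulforhodamine B protein staining. Values are percent growth inhibition at each concentration, relative to untreated control cells.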

[13] = Cytotoxicity against human Hs578T cells at 10^-6 M after 48 hrs by SRB assay; details: Hs-578T, read-out: GI; how it was run: as §2

Row | Compound | inhibition of growth at 10 µM (SF-268) [%] | inhibition of growth at 10 µM (HCT-15 [1]) [%] | inhibition of growth at 10 µM (SNB-75) [%] | inhibition of growth at 1 µM (LOX IMVI) [%] | inhibition of growth at 1 µM (SN12C [2]) [%] | inhibition of growth at 1 µM (PC-3) [%] | inhibition of growth at 10 µM (NCI-H522) [%] | inhibition of growth at 1 µM (HCT-15 [3]) [%] | inhibition of growth at 1 µM (MDA-MB-435) [%] | inhibition of growth at 1 µM [4] [%] | inhibition of growth at 1 µM (NCI-H226) [%] | inhibition of growth at 1 µM (RPMI-8226) [%] | inhibition of growth at 1 µM (A549) [%] | inhibition of growth at 10 µM (SK-MEL-28 [5]) [%] | inhibition of growth at 1 µM (SF-539) [%] | inhibition of growth at 1 µM (NCI-H460 [6]) [%] | inhibition of growth at 10 µM (DU-145) [%] | inhibition of growth at 10 µM [7] [%] | inhibition of growth at 1 µM (786-0) [%] | inhibition of growth at 1 µM (MDA-MB-231 [9]) [%] | other results
1 | CCN(Cc1nc2cc(C(F)(F)F)ccc2nc1-c1ccccc1)c1ccc(OC)c(OC)c1 | 15 | 17 | < 40 | < 40 | < 40 | 13 | 28 | < 40 | < 40 | < 40 | 17 | < 40 | 56 | < 40 | < 40 | < 40 | 26 | 43 | < 40 | < 40 | inhibition of growth at 10 µM (SF-295): 18%; inhibition of growth at 0.01 µM (HOP-62): < 40%; inhibition of growth at 0.01 µM (SNB-19): < 40%; inhibition of growth at 0.1 µM (MDA-MB-231 [8]): < 40%; inhibition of growth at 10 µM (SN12C [10]): 21%; inhibition of growth at 1 µM (NCI/ADR-RES): < 40%; inhibition of growth at 1 µM (SK-MEL-28 [11]): < 40%; inhibition of growth at 10 µM (SK-OV-3): < 40%; inhibition of growth at 10 µM (NCI-H23): 34%; inhibition of growth at 10 µM (CAKI-1): 29%; inhibition of growth at 10 µM (CCRF-CEM): 70%; inhibition of growth at 1 µM (NCI-H322M): < 40%; inhibition of growth at 10 µM (UACC-62): 24%; inhibition of growth at 10 µM (NCI-H460 [12]): 25%; inhibition of growth at 10 µM (HL-60(TB)): 83%; inhibition of growth at 1 µM [13]: < 40%
2 | C#CCN(Cc1nc2cc(C(F)(F)F)ccc2nc1-c1ccccc1)c1ccc(C)cc1 | 50 | 110 | 118 | < 40 | < 40 | < 40 | 76 | 63 | 104 | < 40 | < 40 | < 40 | 45 | 71 | < 40 | 62 | < 40 | 88 | < 40 | < 40 | inhibition of growth at 10 µM (SN12C [10]): 80%; inhibition of growth at 1 µM (NCI/ADR-RES): 109%; inhibition of growth at 1 µM (SK-MEL-28 [11]): < 40%; inhibition of growth at 10 µM (SK-OV-3): 112%; inhibition of growth at 10 µM (NCI-H23): 92%; inhibition of growth at 10 µM (CAKI-1): 82%; inhibition of growth at 10 µM (CCRF-CEM): < 40%; inhibition of growth at 1 µM (NCI-H322M): < 40%; inhibition of growth at 10 µM (UACC-62): 91%; inhibition of growth at 10 µM (NCI-H460 [12]): 75%; inhibition of growth at 10 µM (HL-60(TB)): 85%; inhibition of growth at 1 µM [13]: < 40%
